Tests used:
Rattus norvegicus [1] = experiment: Antiinflammatory activity against carrageenan-induced paw edema in Albino rat at 30 mg/kg body weight, sc; format: functional; settings: route subcutaneous
Procedure, shortened: (§1)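 Rats from National Research Centre, acclimatised one week, 12 h light/dark, food and water ad libitum; groups of six. Right hind paw sub-plantar injection of 0.05 mL 1% carrageenan in saline. Drugs dissolved in DMSO, given subcutaneously; vehicle controls got DMSO. Paw volume measured before and 0.5, 1.5, 2, 3, 6, 8 h post-carrageenan; edema AUC by trapezoidal method, mean ± S.E.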

Rattus norvegicus [2] = experiment: Toxicity assessed as ulcerogenic effect in Albino rat at 30 mg/kg, po twice a day after 3 days; format: organism-based; parameters: dose 30 mg/kg, route oral; settings: in vivo, 72 h
Procedure, shortened: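 Male albino rats, 150–200 g, fasted 12 h (water ad libitum), six per group. Oral dosing in two equal doses of 30 mg/kg at 0 and 12 h for three successive days; controls received 1% gum acacia orally. Killed with diethyl ether 6 h after final dose; stomach opened along greater curvature, saline-washed, examined under 3× lens for hyperemia, haemorrhage or ulcer. % ulceration = ulcer-bearing animals/group total ×100.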

Rattus norvegicus [3] = experiment: Antiinflammatory activity against carrageenan-induced paw edema in Albino rat at 200 mg/kg body weight, sc; format: functional; settings: route subcutaneous; procedure, shortened: as §1

Compound	Activity (Rattus norvegicus [1]) [%]	Activity (Rattus norvegicus [2]) [%]	Activity (Rattus norvegicus [3]) [%]
CC(C)Cc1ccc(C(C)c2nnc(Nc3ccc(Br)cc3)[nH]2)cc1 (centres undefined)	69.52	33.3	–
CC(c1ccc(-c2ccccc2)c(F)c1)c1nnc(Nc2cccc(Cl)c2)[nH]1 (centres undefined)	69.65	0	–
COc1ccc2cc(C(C)c3nnc(Nc4cccc(Cl)c4)[nH]3)ccc2c1 (centres undefined)	66.8	0	–
COc1ccc2cc(C(C)c3nnc(Nc4ccc(Br)cc4)[nH]3)ccc2c1 (centres undefined)	69.67	–	–
CC(C)Cc1ccc(C(C)c2nnc(Nc3cccc(Cl)c3)[nH]2)cc1 (centres undefined)	70.86	–	–
CC(c1ccc(-c2ccccc2)c(F)c1)c1nnc(Nc2ccc(Br)cc2)[nH]1 (centres undefined)	68.36	0	–
CC(C)Cc1ccc(C(C)c2nnc3sc(S)nn23)cc1 (centres undefined)	72.1	–	–
C[C@]12CCC(=O)C=C1CC[C@@H]1[C@@H]2[C@@H](O)C[C@@]2(C)[C@H]1CC[C@]2(O)C(=O)CO [HYDROCORTISONE]	–	–	73.39
CC(C)Cc1ccc(C(C)C(=O)O)cc1 (centres undefined) [IBUPROFEN]	86.07	–	–
COc1ccc2c(c1)c(CC(=O)O)c(C)n2C(=O)c1ccc(Cl)cc1 [INDOMETHACIN]	–	100	–

— ChEMBL document CHEMBL1142876, “Non-carboxylic analogues of arylpropionic acids: synthesis, anti-inflammatory activity and ulcerogenic potential” (Eur J Med Chem, 2007)
